Reference: paper PMC2532710 (Nucleic Acids Research, 2008)

Key:
protein-free HJ DNA = assay: peptide/RecG band shift assay on HJ; assay type: binding; conditions: read-out: dissociation constant (Kd) by band shift assay; peptide dimer, HJ
[1] = system: fork substrate with only the lagging strand; assay: 2-AP fluorescence quenching, lagging strand fork; assay type: binding
In short: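 Substrates were annealed from oligos (boiled 5 min, slow-cooled), gel-purified on native 12% PAGE and quantified spectrophotometrically. After ≥10 min equilibration, emission was read at 330–430 nm (excitation 315 nm). Adenine-substituted spectra were subtracted, and fold decrease at 370 nm was taken versus no peptide.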

Kd (protein-free HJ DNA): 12.5 nM
Substance: (WRWYCR)2 (disulfide)
fold decrease in 2-AP fluorescence at 370 nm ([1]; Lag-1AP1 (central base), 0.05 μM dimer, 0.25:1): 1.0 fold
fold decrease in 2-AP fluorescence at 370 nm ([1]; Lag-1AP1 (central base), 0.2 μM dimer, 1:1): 1.0 fold
fold decrease in 2-AP fluorescence at 370 nm ([1]; Lag-1AP1 (central base), 0.8 μM dimer, 4:1): 1.3 fold
fold decrease in 2-AP fluorescence at 370 nm ([1]; Lag-1AP1 (central base), 1.6 μM dimer, 8:1): 2.0 fold
2-AP quenching ([1]; Lag-1AP1, 4- and 8-fold molar excess): quenched
2-AP quenching ([1]; Lag-3AP2): only very weak quenching
fold decrease in 2-AP fluorescence at 370 nm ([1]; Lag-3AP2, 0.05 μM dimer, 0.25:1): 1.0 fold
fold decrease in 2-AP fluorescence at 370 nm ([1]; Lag-3AP2, 0.2 μM dimer, 1:1): 1.0 fold
fold decrease in 2-AP fluorescence at 370 nm ([1]; Lag-4AP1 (central base), 0.05 μM dimer, 0.25:1): 1.0 fold
fold decrease in 2-AP fluorescence at 370 nm ([1]; Lag-4AP1 (central base), 0.8 μM dimer, 4:1): 1.3 fold
fold decrease in 2-AP fluorescence at 370 nm ([1]; Lag-4AP1 (central base), 1.6 μM dimer, 8:1): 1.9 fold
2-AP quenching ([1]; Lag-4AP1 and Lag-4AP2): quenched strongly
fold decrease in 2-AP fluorescence at 370 nm ([1]; Lag-4AP2 (central base), 0.05 μM dimer, 0.25:1): 1.0 fold
fold decrease in 2-AP fluorescence at 370 nm ([1]; Lag-4AP2 (central base), 0.8 μM dimer, 4:1): 1.3 fold
fold decrease in 2-AP fluorescence at 370 nm ([1]; Lag-4AP2 (central base), 1.6 μM dimer, 8:1): 1.6 fold
fold decrease in 2-AP fluorescence at 370 nm ([1]; Lag-4AP3, 0.05 μM dimer, 0.25:1): 1.0 fold
fold decrease in 2-AP fluorescence at 370 nm ([1]; Lag-4AP3, 0.2 μM dimer, 1:1): 1.0 fold
fold decrease in 2-AP fluorescence at 370 nm ([1]; Lag-4AP3, 0.8 μM dimer, 4:1): 1.2 fold
fold decrease in 2-AP fluorescence at 370 nm ([1]; Lag-4AP3, 1.6 μM dimer, 8:1): 1.3 fold
2-AP quenching ([1]; Lag-4AP3 and Lag-4AP4): quenched relatively weakly
fold decrease in 2-AP fluorescence at 370 nm ([1]; Lag-4AP4, 0.05 μM dimer, 0.25:1): 1.0 fold
fold decrease in 2-AP fluorescence at 370 nm ([1]; Lag-4AP4, 0.2 μM dimer, 1:1): 1.0 fold
fold decrease in 2-AP fluorescence at 370 nm ([1]; Lag-4AP4, 1.6 μM dimer, 8:1): 1.0 fold
